# Measurements from ChEMBL document CHEMBL4330087, “Synthesis, antimicrobial activity, attenuation of aminoglycoside resistance in MRSA, and ribosomal A-site binding of pyrene-neomycin conjugates” (Eur J Med Chem, 2019).
# Calls of active or inactive are those of the source. No cut-off for these calls is given here.
# Experiments:
# Ribosomal RNA A-site [1] = test: Displacement of F-NEO from Escherichia coli rRNA-A site after 10 to 20 mins by fluorescence assay relative to NEO; format: nucleic-acid assay; set-up: concentration or dose not given beside the values
# Summary of the method: (§1)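 100 nM F-NEO:A-site complex in 10 mM HEPES, 50 mM NaCl, 0.04 mM EDTA, pH 7.0, mixed with ligand and incubated 10-20 min at room temperature. Fluorescence read at ex 485/em 525 nm, in duplicate. Percent binding was computed from the intensities of ligand-treated complex, complex without ligand, and complex with neomycin.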
# Ribosomal RNA A-site [2] = test: Displacement of F-NEO from human cytosolic rRNA-A site after 10 to 20 mins by fluorescence assay relative to NEO; format: nucleic-acid assay; set-up: concentration or dose not given beside the values; summary of the method: as §1
# Ribosomal RNA A-site [3] = test: Displacement of F-NEO from human mitochondrial rRNA-A site after 10 to 20 mins by fluorescence assay relative to NEO; format: nucleic-acid assay; set-up: concentration or dose not given beside the values; summary of the method: as §1
# Homo sapiens [4] = organism: Homo sapiens; test: Displacement of F-NEO from human mitochondrial rRNA-A site C1410U mutant after 10 to 20 mins by fluorescence assay relative to NEO; set-up: concentration or dose not given beside the values; summary of the method: as §1
# Homo sapiens [5] = organism: Homo sapiens; test: Displacement of F-NEO from human mitochondrial rRNA-A site A1490G mutant after 10 to 20 mins by fluorescence assay relative to NEO; summary of the method: as §1
# Ribosomal RNA A-site [6] = test: Displacement of F-NEO from Escherichia coli rRNA-A site after 10 to 20 mins by fluorescence assay; format: nucleic-acid assay
# Summary of the method: (§2)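 A 100 nM F-NEO:A-site RNA complex in 10 mM HEPES, 50 mM NaCl, 0.04 mM EDTA, pH 7.0 was titrated with 2-fold dilutions of ligand from 20 to 0.009 μM, or from 60 or 40 μM for weaker ligands. Incubated 10-20 min at room temperature, fluorescence read at ex 485/em 525 nm. IC50 from dose-response curve fit.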
# Ribosomal RNA A-site [7] = test: Displacement of F-NEO from human cytosolic rRNA-A site after 10 to 20 mins by fluorescence assay; format: nucleic-acid assay; summary of the method: as §2
# Ribosomal RNA A-site [8] = test: Displacement of F-NEO from human mitochondrial rRNA-A site after 10 to 20 mins by fluorescence assay; format: nucleic-acid assay; summary of the method: as §2
# [9] = Displacement of F-NEO from human mitochondrial rRNA-A site C1410U mutant after 10 to 20 mins by fluorescence assay; summary of the method: as §2
# Staphylococcus aureus [10] = test: Antibacterial activity against NEO-sensitive Staphylococcus aureus 25923 at 6.25 uM after 15 to 20 hrs by CLSI protocol based microdilution assay relative to control; format: functional
# Summary of the method: (§3)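 Single-concentration screen at 6.25 μM against exponential-phase cultures, in duplicate, with NEO as reference. Enterococcus was grown in BHI broth, M. smegmatis in TS broth with 0.05% Tween 80, and all other strains in TS broth. The 1% DMSO water vehicle was added to broth (background) and culture (growth control). Incubation was 37 °C, humidified, 15-20 h. Result is percent growth inhibition.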
# Staphylococcus aureus [11] = test: Antibacterial activity against NEO-sensitive Staphylococcus aureus harboring NorA mutant at 6.25 uM after 15 to 20 hrs by CLSI protocol based microdilution assay relative to control; format: functional
# Summary of the method: (§4)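 Exponential-phase cultures were exposed to 6.25 μM compound in duplicate with neomycin as reference, at 37 °C in a humidified incubator for 15-20 h. Broth and culture controls received sterile water with 1% DMSO. Percent growth inhibition was calculated against the growth and background controls.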
# [12] = system: Staphylococcus epidermidis; test: Antibacterial activity against NEO-sensitive Staphylococcus epidermidis 12384 at 6.25 uM after 15 to 20 hrs by CLSI protocol based microdilution assay relative to control; format: functional; summary of the method: as §3
# Staphylococcus aureus [13] = test: Antibacterial activity against methicillin-resistant Staphylococcus aureus 33591 at 6.25 uM after 15 to 20 hrs by CLSI protocol based microdilution assay relative to control; format: functional; summary of the method: as §4
# Staphylococcus aureus [14] = test: Antibacterial activity against methicillin-resistant Staphylococcus aureus A960649 at 6.25 uM after 15 to 20 hrs by CLSI protocol based microdilution assay relative to control; format: functional; summary of the method: as §4
# Staphylococcus aureus [15] = test: Antibacterial activity against methicillin-resistant Staphylococcus aureus SU-5 at 6.25 uM after 15 to 20 hrs by CLSI protocol based microdilution assay relative to control; format: functional; summary of the method: as §4
# Staphylococcus aureus [16] = test: Antibacterial activity against methicillin-resistant Staphylococcus aureus M0602 at 6.25 uM after 15 to 20 hrs by CLSI protocol based microdilution assay relative to control; format: functional; summary of the method: as §4
# Streptococcus pyogenes = test: Antibacterial activity against NEO-resistant Streptococcus pyogenes C203 at 6.25 uM after 15 to 20 hrs by CLSI protocol based microdilution assay relative to control; format: functional; summary of the method: as §4
# Enterococcus faecalis = test: Antibacterial activity against NEO-intermediate sensitive Enterococcus faecalis ATCC 29212 at 6.25 uM after 15 to 20 hrs by CLSI protocol based microdilution assay relative to control; format: functional; summary of the method: as §3
# Enterococcus faecium = test: Antibacterial activity against NEO-intermediate sensitive Enterococcus faecium BM4105-RF at 6.25 uM after 15 to 20 hrs by CLSI protocol based microdilution assay relative to control; format: functional; summary of the method: as §3
# [17] = system: Mycolicibacterium smegmatis; test: Antibacterial activity against NEO-sensitive Mycobacterium smegmatis at 6.25 uM after 15 to 20 hrs by CLSI protocol based microdilution assay relative to control; format: functional; summary of the method: as §3
# Bacillus anthracis = test: Antibacterial activity against NEO-sensitive Bacillus anthracis BA852 at 6.25 uM after 15 to 20 hrs by CLSI protocol based microdilution assay relative to control; format: functional; summary of the method: as §4
# Listeria monocytogenes = test: Antibacterial activity against NEO-sensitive Listeria monocytogenes ATCC 19115 at 6.25 uM after 15 to 20 hrs by CLSI protocol based microdilution assay relative to control; format: functional; summary of the method: as §3
# Escherichia coli [18] = test: Antibacterial activity against NEO-sensitive Escherichia coli ATCC 25922 at 6.25 uM after 15 to 20 hrs by CLSI protocol based microdilution assay relative to control; format: functional; summary of the method: as §3
# Escherichia coli [19] = test: Antibacterial activity against NEO-sensitive Escherichia coli harboring TolC mutant at 6.25 uM after 15 to 20 hrs by CLSI protocol based microdilution assay relative to control; format: functional; summary of the method: as §4
# Escherichia coli [20] = test: Antibacterial activity against multidrug-resistant Escherichia coli H4H at 6.25 uM after 15 to 20 hrs by CLSI protocol based microdilution assay relative to control; format: functional; summary of the method: as §4
# Acinetobacter baumannii = test: Antibacterial activity against NEO-sensitive Acinetobacter baumannii ATCC 19606 at 6.25 uM after 15 to 20 hrs by CLSI protocol based microdilution assay relative to control; format: functional, ATCC 19606 = CIP 70.34 = JCM 6841; summary of the method: as §3
# Pseudomonas aeruginosa = test: Antibacterial activity against NEO-resistant Pseudomonas aeruginosa 27853 at 6.25 uM after 15 to 20 hrs by CLSI protocol based microdilution assay relative to control; format: functional; summary of the method: as §4
# Klebsiella oxytoca = test: Antibacterial activity against NEO-sensitive Klebsiella oxytoca HM-625 at 6.25 uM after 15 to 20 hrs by CLSI protocol based microdilution assay relative to control; format: functional; summary of the method: as §3
# [21] = Antibacterial activity against NEO-sensitive Enterobacter cloacae 13047 at 6.25 uM after 15 to 20 hrs by CLSI protocol based microdilution assay relative to control; format: functional, Enterobacter cloacae subsp. cloacae, ATCC 13047; summary of the method: as §3
# Staphylococcus aureus [22] = test: Antibacterial activity against NEO-sensitive Staphylococcus aureus C2 after 15 to 20 hrs by CLSI protocol based microdilution assay; format: functional
# Summary of the method: (§5)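 CLSI broth microdilution MIC in triplicate on exponential-phase cells, ~3×10^5 cells per mL in cation-adjusted Mueller-Hinton broth. Compound was added from 10× stocks in 10% DMSO as serial 2-fold dilutions, final 50 to 0.78 μM. Plates were incubated at 37 °C, humidified, 15-20 h. Growth was read as absorbance at 595 nm, and percent inhibition was averaged over triplicates.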
# Staphylococcus aureus [23] = test: Antibacterial activity against NEO-sensitive Staphylococcus aureus C1 after 15 to 20 hrs by CLSI protocol based microdilution assay; format: functional; summary of the method: as §5
# Staphylococcus aureus [24] = test: Antibacterial activity against NEO-sensitive Staphylococcus aureus NRS77 after 15 to 20 hrs by CLSI protocol based microdilution assay; format: functional; summary of the method: as §5
# Staphylococcus aureus [25] = test: Antibacterial activity against NEO-sensitive Staphylococcus aureus 6538 after 15 to 20 hrs by CLSI protocol based microdilution assay; format: functional; summary of the method: as §5
# Klebsiella pneumoniae = test: Antibacterial activity against Klebsiella pneumoniae NR-151410 at 6.25 uM after 15 to 20 hrs by CLSI protocol based microdilution assay relative to control; format: functional; summary of the method: as §3
# [26] = Inhibition of Eis (unknown origin)
# [27] = Inhibition of AAC(3)-4 (unknown origin)
# [28] = Inhibition of AAC(6')-1e (unknown origin)
# [29] = Inhibition of AAC(2')-1c (unknown origin)
# [30] = Inhibition of APH(3')-1a (unknown origin)
# [31] = Inhibition of APH(2\")-1a (unknown origin)
smiles,measurement,setting,value
NC[C@@H]1O[C@H](O[C@H]2[C@@H](O)[C@H](O[C@@H]3[C@@H](O)[C@H](N)C[C@H](N)[C@H]3O[C@H]3O[C@H](CN)[C@@H](O)[C@H](O)[C@H]3N)O[C@@H]2CNC(=O)CCc2ccc3ccc4cccc5ccc2c3c45)[C@H](N)[C@@H](O)[C@@H]1O,inhibition,Ribosomal RNA A-site [1],33%
same,inhibition,Ribosomal RNA A-site [2],39%
same,inhibition,Ribosomal RNA A-site [3],47%
same,inhibition,Homo sapiens [4],65%
same,inhibition,Homo sapiens [5],22%
same,IC50,Ribosomal RNA A-site [6],310 nM
same,IC50,Ribosomal RNA A-site [7],447 nM
same,IC50,Ribosomal RNA A-site [8],373 nM
same,IC50,[9],332 nM
same,Activity,Staphylococcus aureus [10],15%
same,Activity,Staphylococcus aureus [11],inactive
same,Activity,[12],10%
same,Activity,Staphylococcus aureus [13],14%
same,Activity,Staphylococcus aureus [14],16%
same,Activity,Staphylococcus aureus [15],inactive
same,Activity,Staphylococcus aureus [16],inactive
same,Activity,Streptococcus pyogenes,inactive
same,Activity,Enterococcus faecalis,6%
same,Activity,Enterococcus faecium,0%
same,Activity,[17],35%
same,Activity,Bacillus anthracis,inactive
same,Activity,Listeria monocytogenes,inactive
same,Activity,Escherichia coli [18],0%
same,Activity,Escherichia coli [19],inactive
same,Activity,Escherichia coli [20],inactive
same,Activity,Acinetobacter baumannii,10%
same,Activity,Pseudomonas aeruginosa,14%
same,Activity,Klebsiella oxytoca,5%
same,Activity,[21],0%
same,MIC,Staphylococcus aureus [22],25 µM
same,MIC,Staphylococcus aureus [23],25 µM
same,MIC,Staphylococcus aureus [24],> 25 µM
same,MIC,Staphylococcus aureus [25],12.5 µM
same,Activity,Klebsiella pneumoniae,13%
same,inhibition,[26],Active
same,inhibition,[27],Active
same,inhibition,[28],Active
same,inhibition,[29],Active
same,inhibition,[30],Active
same,inhibition,[31],Active
